# GAA850 FXN act: FXN promoter activators, primary screen, cell-based, luciferase luminescence, HEK293 lucGAA850 | HEK293 lucGAA850 FXN promoter luciferase reporter, 24 h; percent of 10 µM SAHA response | 360,000 compounds, 0.56% hits | activation, % at 6 µM | AID 540364, 2011;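 active = activation above the average of all compounds screened plus 3 SD, cutoff fixed separately per campaign, cut at about 7.5% in these data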;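 also: 0% = DMSO wells and 100% = 10 µM SAHA wells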
# NR2E3 ag-1: NR2E3 agonists in two-hybrid cells, primary screen, cell-based, luminescence, CHO-S, Gal4-NCOR/VP16-NR2E3; Photoreceptor-specific nuclear receptor (Homo sapiens), Q9Y5X4; luciferase; inhibition of corepressor binding, % at 3.98 µM; 360,000 compounds, 0.35% hits; AID 602229, 2012;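 active = inhibition above the mean of all tested compounds plus 3 SD, cut at about 70% in these data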;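 also: 0% = DMSO with NR2E3 transfected cells and 100% = cells lacking NR2E3 construct; higher means lower luciferase signal from less NR2E3 corepressor binding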
# Target sequence (Q9Y5X4 whole entry, looked up, the tested form may be a part): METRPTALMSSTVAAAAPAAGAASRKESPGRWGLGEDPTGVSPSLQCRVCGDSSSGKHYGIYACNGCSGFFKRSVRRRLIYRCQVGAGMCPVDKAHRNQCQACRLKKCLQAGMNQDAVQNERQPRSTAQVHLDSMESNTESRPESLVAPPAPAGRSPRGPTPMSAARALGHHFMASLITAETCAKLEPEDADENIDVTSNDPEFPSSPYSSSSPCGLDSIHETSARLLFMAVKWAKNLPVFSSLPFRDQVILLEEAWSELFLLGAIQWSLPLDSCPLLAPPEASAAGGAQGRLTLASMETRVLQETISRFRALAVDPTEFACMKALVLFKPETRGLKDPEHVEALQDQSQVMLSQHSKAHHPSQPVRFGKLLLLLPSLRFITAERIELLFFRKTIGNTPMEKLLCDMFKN
# Myeloid diff MLP: induction of myeloid progenitor differentiation, primary screen, cell-based, flow cytometry, MLPCN library | calls only at 10 µM | 360,000 compounds, 1% hits | ER-HoxA9 myeloid progenitors, lysozyme-GFP differentiation | AID 624256, 2012;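 active = normalized GFP-positive differentiation at or above the plate's own cutoff, the solvent-only control mean plus 3 SD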;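 also: cells exposed to compound for four days before flow analysis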
# NR2E3 ag-2: inhibitors of NR2E3-RetCOR corepressor binding, primary screen, NR2E3 agonist project, biochemical, TR-FRET, GST-NR2E3, biotin-RetCOR; Photoreceptor-specific nuclear receptor (Homo sapiens), Q9Y5X4; inhibition of corepressor binding, % at 4.78 µM; 320,000 compounds, 0.12% hits; AID 2300, 2010; 1536-well;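 active = percent inhibition above the cutoff of mean plus 3 SD of all tested compounds, set per screening campaign, cut at about 20% in these data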;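 also: 0% = DMSO wells and 100% = biotin wells as full block of FRET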
#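 Test system – NR2E3–RetCOR corepressor complex · Quantity – NR2E3 fusion 1.35 nM · Buffer or medium – Tris pH 7.5 · Incubation – Compound–protein incubation for 5 h at 4 °C · Technique – TR-FRET, Eu(K)-anti-GST donor, streptavidin-D2 acceptor, ex 340, em 617/671 nm · Evaluation – percent inhibition of 671/617 nm emission ratio versus biotin and DMSO controls · Plate – 1536-well format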
# T cell HTS: modulators of CD8 T cell-vesicle binding, primary screen, mouse 2C CD8+ T cells, flow cytometry. 2C CD8+ T cell-vesicle binding; stronger effect = lower value. response (vesicle binding), % at 7 µM. 330,000 compounds, 0.068% hits;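 active = response, share of CD8 T cells binding vesicles, and their 90th percentile fluorescence all below set limits, cut at about 80% in these data, passing the limit was not always enough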;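 also: values below 100% mean blocked vesicle binding to the CD8+ T cells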
#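 material = purified 2C TCR transgenic mouse naive CD8+ T cells | controls = Unloaded micro-vesicles (low), QL9 vesicles with 0.7% DMSO (high) | detection = cytometric PE anti-B7-1 and Alexa647 anti-CD8 signals after 1% paraformaldehyde fixation | incubation = binding step 1.5 h, 37 °C, antibody labelling 20 min, ice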
# GAA30 counter: GAA30 FXN promoter activators, confirmation, counter-screen for GAA850 frataxin promoter activator project, cell-based, luminescence, HEK293, lucGAA30, triplicate; shares compounds with GAA850 FXN act; HEK293 lucGAA30 FXN promoter luciferase, 24 h; DMSO = 0%, 5 µM ipriflavone = 100%; activation, % at 6 µM; 1,900 compounds, 66% hits;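 active = mean activation above the mean of solvent-only control wells plus 3 SD, cut at about 22% in these data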;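 also: counterscreen of GAA850 promoter hits where activity marks nonselective or luminescence artifacts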
# FXN GAA850 conf: FXN GAA850 promoter activators in reporter cells, confirmation, cell-based, luminescence, HEK293 lucGAA850, triplicate | HEK293 lucGAA850 FXN promoter luciferase reporter, 24 h; 100% = activation by SAHA | 1,900 compounds, 86% hits | shares compounds with GAA850 FXN act | activation, % at 6 µM;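 active = mean activation above a set limit taken from the primary screen, cut at about 8% in these data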;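 also: 0% = DMSO wells and 100% = 10 µM SAHA wells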
# Numbers without * were called inactive; i = inactive; u = inconclusive; x = not tested or not shown. Rows were chosen to be rich in hits. Some 2% of all compounds tested hit in one or more screens of this group.
SMILES,GAA850 FXN act,NR2E3 ag-1,Myeloid diff MLP,NR2E3 ag-2,T cell HTS,GAA30 counter,FXN GAA850 conf
Cc1c(CCC(=O)NC2CC2)c(=O)oc2cc(O)ccc12,15*,-22,i,1,196,20,11*
CCCCN1CC(N2CCN(C)CC2)CS1(=O)=O (stereo not given),x,7,i,x,x,x,x
Cc1nc2c(-c3ccccc3)cnn2c(N2CCOCC2)c1C,8.3*,-157,i,-3,261,127*,44*
COc1cc(OC)nc(Nc2nc(C(N)c3ccccc3)cs2)n1 (stereo not given),-3,16,i,x,x,x,x
CN(C)c1ccc(-c2csc(C(O)c3cccc(Cl)c3)n2)cc1 (stereo not given),1,12,i,x,x,x,x
COc1ccc(C(=O)c2sc(Nc3ccccc3F)nc2N)cc1,8.1*,-124,i,0,215,81*,43*
COc1ccc(-c2nc(C#N)c(NCCc3ccccc3)o2)cc1OC,8.2*,-62,i,-1,335,100*,34*
Cc1ccc(Nc2nc(NCc3cccs3)nc3ccsc23)c(C)c1,-2,35,i,x,x,x,x
COc1cc2c(c(Br)c1N)-c1cc(Br)c(N)cc1C2=O,11*,-48,i,x,x,91*,46*
COc1cc2sc3cc(NCc4ccc(C)o4)ccc3c(=O)c2cc1OC,11*,-54,i,x,x,109*,35*
COc1cc(C(=O)O[C@H]2CC(C)=CC[C@@]3(C)CC[C@@](O)(C(C)C)[C@H]23)ccc1O,16*,-6,i,-1,767,29*,8.1*
O=C(/C=C/c1cccc(O)c1)c1ccc(N2CCOCC2)cc1,4,-39,i,0,357,x,x
CC(=O)N1CCN(C(=S)c2ccc(-c3ccc(Cl)cc3)o2)CC1,1,-18,i,0,258,x,x
COc1cc2c(cc1N)-c1ccc(N)cc1C2=O,9.4*,-36,x,x,x,118*,38*
COc1ccc(C2CC(c3ccc(OC)c(OC)c3)=NN2S(C)(=O)=O)cc1 (stereo not given),8.2*,-171,i,4,282,105*,40*
O=C(c1ccco1)N1CCN(c2ncnc3scc(-c4ccccc4)c23)CC1,2,-3,i,2,314,x,x
COc1cccc(CCNC(=O)CC2C(=O)NCCN2Cc2ccc(C)o2)c1 (stereo not given),-1,-14,u,1,392,x,x
CCOC(=O)c1nc2cc3n(c(C)c-2c1C)C(C)C(C)=C3C (stereo not given),-1,5,i,2,430,x,x
Cc1cc(NC(=O)NC2(C(F)(F)F)Oc3ccc(Cl)cc3O2)no1 (stereo not given),18*,28,i,1,214,30*,15*
O=C(N/N=C/c1ccccn1)c1cccc([N+](=O)[O-])c1,9.2*,-12,i,6,288,-38,7
Cc1ccc2nc(Nc3ccc4[nH]c(=O)[nH]c4c3)c(-n3nc(C)cc3C)nc2c1,9.1*,-23,i,2,613,77*,29*
S=C(Nc1ccccc1)Nc1nc2ccccc2n1CCOc1ccc(Br)cc1,0,-16,i,2,193,x,x
CNc1nc(N)c([N+](=O)[O-])c(NCc2ccccc2)n1,17*,-33,u,-3,204,87*,32*
C=C1CCN([C@@H](Cc2ccccc2)C(=O)NCCC(C)C)S(=O)(=O)c2ccccc21,8.0*,-17,i,5,516,12,6
O=C(NCC1COc2ccccc2O1)c1ccccc1 (stereo not given),7.6*,-108,i,5,872,88*,27*
SMILES,GAA850 FXN act,NR2E3 ag-1,Myeloid diff MLP,NR2E3 ag-2,T cell HTS,GAA30 counter,FXN GAA850 conf
CCOC(=O)/C(=N\Nc1ccc(OC)cc1)c1csc(Nc2ccccc2)n1,11*,-28,i,4,260,38*,25*
COc1ccc2c(c1)oc(=O)c1cc(OC)ccc12,7.9*,-85,i,13,280,122*,44*
Cc1cccc2cc(/C=N/Nc3ccc(C(=O)O)cc3)c(Cl)nc12,12*,-109,i,-3,347,128*,49*
CCN(CC)S(=O)(=O)c1ccc(Nc2nc3ccccc3n3nnnc23)cc1,7.8*,-83,i,2,314,90*,36*
CCOC(=O)N1CCN(C(=O)c2ccc(CS(=O)(=O)c3ccc(OC)cc3)o2)CC1,14*,-14,i,5,356,20,7
Cc1cccc2nc(CSc3nc4ccc([N+](=O)[O-])cc4[nH]3)c(Br)n12,14*,-5,i,-1,264,37*,17*
O=C(NCCCn1ccnc1)c1cc(-c2cccs2)on1,41*,-39,i,3,161,159*,114*
Cc1ccc2cc3cc(C(=O)NCCCN4CCCC4=O)oc3nc2c1,1,-15,i,-1,426,x,x
COC(=O)[C@]1(C)N[C@H](CN(C)C(=O)Nc2ccc(OC)cc2)[C@@H]2C(=O)N(Cc3ccccc3)C(=O)[C@@H]21,8.3*,-18,i,x,190,19,17*
NS(=O)(=O)c1ccc(CNC(=S)NCc2ccc(F)cc2)cc1,-2,-22,i,2,186,x,x
CCN(CC)S(=O)(=O)c1ccc(C(=O)NC(=S)N2CCCCC2C)cc1 (stereo not given),1,-11,i,x,x,x,x
O=C(NCCC1=CCCCC1)c1coc(=O)c(Br)c1,17*,43,u,1,252,-3,26*
CC1(C)C(=O)NCCN1C(=O)CC1C(=O)NCCN1CC(c1ccccc1)c1ccccc1 (stereo not given),1,-1,i,2,502,x,x
O=C(Nc1ccc(F)c(Cl)c1)c1cc(C2CCCN(C(=O)c3cccs3)C2)on1 (stereo not given),-1,-3,i,x,x,x,x
c1ccc(-c2nnc(C3CC(c4ccncc4)=NO3)o2)cc1 (stereo not given),2,-38,i,4,x,x,x

# Source: PubChem
